Reference: ChEMBL document CHEMBL1136928, “Novel orally bioavailable gamma-secretase inhibitors with excellent in vivo activity” (J Med Chem, 2009)
Active and inactive are the calls of the source. The calls are words filed in the database; no cut-off is given here.

Columns and labels:
[1] = target: Gamma-secretase; experiment: Inhibition of gamma secretase in human SH-SY5Y cells by HTRF assay; format: cell-based
[2] = tested on: Mus musculus; experiment: Reduction in amyloid beta40 production in po dosed human betaAAP overexpressing YAC mouse forebrain after 4 hrs; format: functional; settings: Brain
Outline: (§1)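 APP-YAC transgenic mice overexpressing human βAPP; oral dosing as suspension in 0.5% methocel, 3 mg/kg (also 0.3 and 1 mg/kg for dose–response). Soluble Aβ(40) in forebrain measured 4 h post-dose; reduction expressed relative to vehicle-treated animals; ED50 from dose–response.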

[3] = Bioavailability in dog; format: ADME, organism-based, Canis lupus familiaris; settings: in vivo
[4] = Half life in dog; format: ADME, organism-based, Canis lupus familiaris; settings: in vivo
[5] = Bioavailability in rat; format: ADME, organism-based; settings: in vivo
[6] = Inhibition of gamma secretase assessed as amyloid beta40 production
[7] = Half life in rhesus monkey; format: ADME, organism-based, Macaca mulatta; settings: in vivo
[8] = Bioavailability in rhesus monkey; format: ADME, organism-based, Macaca mulatta; settings: in vivo
[9] = Half life in rat; format: ADME, organism-based; settings: in vivo
[10] = Inhibition of gamma secretase assessed as amyloid beta42 production
[11] = tested on: Mus musculus; experiment: Reduction in amyloid beta40 production in human betaAAP overexpressing YAC mouse forebrain at 3 mg/kg, po after 4 hrs relative to control; format: functional; set-up: scale not given: the % may be the effect or the level left; outline: as §1

| SMILES | IC50 [1] | further results |
| --- | --- | --- |
| O=S1(=O)N[C@@]2(CN1CC(F)(F)F)[C@@H]1CC[C@H]2Cc2ccc(-c3ncc(-c4ccc(F)cc4)s3)cc2C1 | 0.42 nM |  |
| O=S1(=O)N[C@@]2(CN1CC(F)(F)F)[C@@H]1CC[C@H]2Cc2ccc(-c3ncn(-c4ccc(F)cc4)n3)cc2C1 | 0.15 nM |  |
| O=S1(=O)N[C@@]2(CN1CC(F)(F)F)[C@@H]1CC[C@H]2Cc2ccc(-c3cn(-c4ccccc4F)cn3)cc2C1 | 0.17 nM |  |
| O=S1(=O)N[C@@]2(CN1CC(F)(F)F)[C@@H]1CC[C@H]2Cc2ccc(-c3cn(-c4cccc(F)c4)cn3)cc2C1 | 0.82 nM |  |
| O=S1(=O)N[C@@]2(CN1CC(F)(F)F)[C@@H]1CC[C@H]2Cc2ccc(-c3cn(-c4ccc(Cl)cc4)cn3)cc2C1 | 0.08 nM |  |
| O=S1(=O)N[C@@]2(CN1CC(F)(F)F)[C@@H]1CC[C@H]2Cc2ccc(/C=C/CN3CCC(C(F)(F)F)CC3)cc2C1 | 0.24 nM | ED50 [2]: 17 mg/kg |
| O=S1(=O)N[C@@]2(CN1CC(F)(F)F)[C@@H]1CC[C@H]2Cc2ccc(-c3ncc(N4CCC(C(F)(F)F)CC4)s3)cc2C1 | 0.34 nM |  |
| O=S1(=O)N[C@@]2(CN1CC(F)(F)F)[C@@H]1CC[C@H]2Cc2ccc(-c3cn(-c4ccc(F)c(F)c4)cn3)cc2C1 | 0.12 nM |  |
| Cn1nc(-c2ccc3c(c2)C[C@H]2CC[C@@H](C3)[C@]23CN(CC(F)(F)F)S(=O)(=O)N3)cc1-c1ccc(F)cc1F | 0.06 nM |  |
| Cn1nc(-c2ccc3c(c2)C[C@H]2CC[C@@H](C3)[C@]23CN(CC(F)(F)F)S(=O)(=O)N3)cc1-c1ccc(F)cc1 | 0.06 nM | bioavailability [3]: 42%; half-life [4]: > 10 h; bioavailability [5]: 35%; Activity [6]: Active; half-life [7]: 16 h; bioavailability [8]: 45%; half-life [9]: 2 h; ED50 [2]: 1 mg/kg; Activity [10]: Active; Activity [11]: 84% |
| O=S1(=O)N[C@@]2(CN1CC(F)(F)F)[C@@H]1CC[C@H]2Cc2ccc(-c3cn(-c4ccc(F)cc4)cn3)cc2C1 | 0.03 nM | Activity [11]: 66% |
| Cn1nc(-c2ccc(F)cc2)cc1-c1ccc2c(c1)CC1CCC(C2)C12CN(CC(F)(F)F)S(=O)(=O)N2 (racemic) | 1.65 nM |  |
| O=S1(=O)N[C@@]2(CN1CC(F)(F)F)[C@@H]1CC[C@H]2Cc2ccc(-c3cn(-c4ccc(Cl)c(Cl)c4)cn3)cc2C1 | 0.42 nM |  |
| Cn1nc(-c2ccc3c(c2)C[C@H]2CC[C@@H](C3)[C@]23CN(CC(F)(F)F)S(=O)(=O)N3)cc1-c1ccc(Cl)c(Cl)c1 | 0.41 nM |  |
| Cn1nc(-c2ccc3c(c2)C[C@H]2CC[C@@H](C3)[C@]23CN(CC(F)(F)F)S(=O)(=O)N3)cc1-c1ccc(F)c(F)c1 | 0.06 nM |  |
| Cn1nc(-c2ccc3c(c2)C[C@H]2CC[C@@H](C3)[C@]23CN(CC(F)(F)F)S(=O)(=O)N3)cc1-c1cccc(F)c1 (racemic) | 0.46 nM |  |
| O=S1(=O)N[C@@]2(CN1CC(F)(F)F)[C@@H]1CC[C@H]2Cc2ccc(-c3cn(-c4ccc(F)cc4F)cn3)cc2C1 | 0.06 nM |  |
| Cn1nc(-c2ccc3c(c2)CC2CCC(C3)C23CN(CC(F)(F)F)S(=O)(=O)N3)cc1-c1ccccc1F (racemic) | 0.21 nM |  |
| Cn1nc(-c2ccc3c(c2)C[C@H]2CC[C@@H](C3)[C@]23CN(CC(F)(F)F)S(=O)(=O)N3)cc1-c1ccc(Cl)cc1 | 0.07 nM |  |
